# Compound activity (PubChem BioAssay)
# Most compounds without a hit are left out; they make up all but 4.6% or so of the library.
# DSG3 Ab inh: inhibitors of pemphigus antibody binding to DSG3, primary screen, biochemical, bead-based, flow cytometry, scFv-GFP; Desmoglein-3 (Homo sapiens), P32926; DSG3-coupled beads, scFv-anti-DSG3-GFP binding; stronger effect = lower value; binding (percent of control), % at 10 µM; 310,000 tested, 0.48% active; AID 588358, 2011;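 active means binding more than 3 SD below its plate's average and above zero; inconclusive means below that plate limit but binding exactly zero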;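 further: hits lower antibody fragment binding to DSG3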
# PolyA inh: polyadenylation inhibitors in yeast reporter cells, primary screen, luminescence, S. cerevisiae; S. cerevisiae SKY197-pL101 polyadenylation reporter, beta-gal luminescence; efflux-impaired pdr1/pdr3 knockout yeast; score 100 = 6 SD above DMSO; activity score, % at 12 µM; 300,000 tested, 0.02% active; AID 1875, 2009;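 active means lowest replicate activity score at least 50, where 100 means six control SD above control mean; inconclusive means lowest score under 50 but half or more replicates reach 50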;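 further: yeast exposed to compound for 9 h at 30 °C; higher score means more reporter readthrough which indicates perturbed polyadenylation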
# ALR H2O2 inh: inhibitors of human ALR sulfhydryl oxidase, primary screen, biochemical, H2O2 detection, HRP-luminol luminescence, single point | FAD-linked sulfhydryl oxidase ALR (Homo sapiens), P55789 | purified ALR, DTT oxidation | inhibition, % (test concentration not listed) | 290,000 tested, 3.8% active | AID 485317, 2010;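 active means mean replicate inhibition above about 79%, with every replicate also reaching it, limit read from the data; inconclusive means only one of the two criteria met; inactive means mean below limit and not every replicate reaching it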
# Target sequence (P55789 whole entry, looked up): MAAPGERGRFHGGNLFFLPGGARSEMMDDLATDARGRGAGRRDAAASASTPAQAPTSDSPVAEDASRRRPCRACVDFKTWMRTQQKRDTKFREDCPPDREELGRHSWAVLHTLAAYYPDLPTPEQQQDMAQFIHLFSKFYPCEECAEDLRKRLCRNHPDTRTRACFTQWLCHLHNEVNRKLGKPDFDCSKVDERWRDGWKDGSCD
# NALP1 yeast inh: NALP1 inflammasome inhibitors in reconstituted yeast, colorimetric, S. cerevisiae, triplicate retest. 280,000 tested, 0.61% active. inhibition, % at 10 µM. AID 2071, 2009. S. cerevisiae NALP1/ASC/caspase-1 growth, X-gal OD620, 72 h; in the data active means inhibition mostly above about 24%, no sharp cut-off; inactive means mostly below about 32%
# Arr AP2 block: inhibitors of beta-arrestin/AP2 binding, primary screen, biochemical, GPCR trafficking, flow cytometry; FITC-arrestin peptide / GST-AP2 beads; AP2 beta2 appendage carries R879A mutation; inhibition, % at 10 µM; 340,000 tested, 0.31% active; AID 504490, 2011;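 active means inhibition above a set limit, near 3 SD of compounds lacking own fluorescence, cut at about 54% in these data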;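 further: plate controls were DMSO wells for no effect and 5 µM unlabelled arrestin peptide for full effect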
#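 System: GST-AP2 R879A glutathione beads | Also added: FITC-arrestin peptide, 50 nM | Times: 12 min plus 1 h, RT | Signal: Bead flow cytometry, FITC channel | Buffer or medium: PBS with 0.05% Tween 20 and 0.1% BSA | Read-out basis: Percent drop in bead-associated FITC signal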
# NALP3 yeast inh: NALP3 inflammasome inhibitors in reconstituted yeast, primary screen, luminescence, uHTS | Yeast reconstituted NLRP3/ASC/caspase-1, beta-gal luminescence, 24 h | inhibition, % at 10 µM | 330,000 tested, 0.39% active | AID 2825, 2010;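 active means inhibition of 50% or more; inactive means inhibition below 50%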;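 further: plate controls were induced DMSO wells for no effect and uninduced yeast grown without galactose for full effect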
# An asterisk follows results filed as active; ? = inconclusive; . = not tested or not shown.
SMILES,DSG3 Ab inh,PolyA inh,ALR H2O2 inh,NALP1 yeast inh,Arr AP2 block,NALP3 yeast inh
CC(C)c1nc2ccccn2c1NC1CCCCC1,.,7,.,24*,24,20
O=C(Cc1ccccc1[N+](=O)[O-])NCC(O)c1ccc2c(c1)OCO2 (stereo not given),101,.,.,.,29,.
CCCCn1c(N)c(N(CC(C)C)C(=O)c2cccs2)c(=O)[nH]c1=O,102,6,-2,.,-7,15
COc1ccc(C(=O)N/N=C(/C)c2ccc(N3CCCCC3)cc2)cc1,99,2,92*,7,5,26
Cc1ccc(C)c(C(=O)OCC(=O)Nc2cccc(S(=O)(=O)N3CCCCC3)c2)c1,98,.,0,.,-1,14
Cc1ccc(C(=O)NCc2ccccn2)cc1NC1=NC2CS(=O)(=O)CC2S1 (stereo not given),99,20,-15,-2,-4,-2
NC(=O)c1ccsc1NC(=O)COC(=O)C1CCCN1C(=O)c1cccs1 (stereo not given),.,-1,97*,-3,.,3
N#CCCn1cc(C(CC(=O)c2ccc(Br)cc2)C(=O)O)c2ccccc21 (stereo not given),104,-1,91*,-16,1,-12
COc1cccc(C2c3c(oc4ccccc4c3=O)C(=O)N2Cc2ccco2)c1 (stereo not given),67*,28,-5,.,46,2
Cc1ccc(S(=O)(=O)N(C)c2ccc(C(=O)NCC(c3ccccc3)N3CCCC3)cc2)cc1 (stereo not given),117,.,.,.,.,.
Cc1ccc(Cn2c(N/N=C/c3ccncc3)nc3c2c(=O)n(C)c(=O)n3C)cc1,100,0,97*,-2,-2,23
CCN(C(=O)CSc1ccc2c(c1)OCCO2)C1CCS(=O)(=O)C1 (stereo not given),99,10,92*,25,4,10
COc1ccc(CCNC(=O)COc2ccc(N(C)S(=O)(=O)c3ccc(Cl)cc3)cc2)cc1,106,2,.,26*,7,.
O=[N+]([O-])c1cccc(CON=Cc2ccccc2O)c1,98,.,.,.,.,.
CCn1cnc2cc(NCc3ccncc3)ccc21,123,-3,82*,14,-10,8
CC1CC(C)CN(C(=O)/C=C/c2ccc(S(=O)(=O)N3CCOCC3)cc2)C1 (stereo not given),101,.,-14,.,-3,2
CN(C)c1ccc(-c2nc3ccccc3n2C)cc1,123,-4,91*,-7,4,35
O=C(CN(Cc1ccccc1)C(=O)CCl)c1cccc(Br)c1,112,.,3,.,8,20
Cc1ccc(Nc2nc(Cl)nc(N(C)C#N)n2)cc1,110,1,97*,11,5,23
Cc1ccccc1-c1nc(CS(=O)(=O)CC(=O)NCCCN2CCCC2)c(C)o1,119,13,-22,-36,-5,-6
Cc1ccnc(NC(=O)c2cccc(S(=O)(=O)N3CCN(c4ccccc4)CC3)c2)c1,97,0,3,.,-11,16
Cc1occc1C(=O)/C(C#N)=C/c1ccc(O)c(Br)c1,111,-6,65,-14,15,-24
CCOC(=O)C(Cc1cc(N)c(Oc2ccc(OC)cc2)c(N)c1)NC(C)=O (stereo not given),96,.,.,.,13,.
O=C(NC(=S)NNC(=O)c1cccs1)c1ccc(Br)o1,125,-15,99*,5,0,8
